Test results taken from ChEMBL document CHEMBL5042523, “Novel Macrocyclic Peptidomimetics Targeting the Polo-Box Domain of Polo-Like Kinase 1” (J Med Chem, 2022).
Calls of active or inactive are those of the source. No cut-off for these calls is given here. Where a SMILES comes first, the peptide text is derived from it. [ ]: non-standard residue; d: D form. pT = C[C@@H](OP(=O)(O)O)[C@H](N)C(=O)O

Experiments:
HeLa = experiment: Antiproliferative activity against human HeLa cell assessed as viable cells measured after 2 days by MTS assay; assay type: functional, cell-based; settings: time 2.0 day
Method in brief: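 HeLa cells, asynchronously growing, seeded at 2000 cells/100 μL in triplicate. Compound added for 24 h, then medium replaced and compound given for another 24 h (48 h continuous). MTS reagent added for 1–4 h at 37 °C, 5% CO2. Absorbance read at 490 nm. Three independent experiments, mean relative signal with s.d.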

[1] = target: Serine/threonine-protein kinase PLK2 (Homo sapiens) (UniProt Q9NYY3); experiment: Binding affinity to PlK2-PBD (unknown origin) using 5-carboxyfluorescein-Ahx-GPMQTS-pT-PKNG as substrate measured after 30 min by fluorescence polarization assay
Method in brief: (§1)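 Competitive fluorescence polarization. E. coli-purified PBD used at its EC85 with 10 nM (final) 5-carboxyfluorescein-labelled phosphopeptide: GPMQTS-pT-PKNG probe for Plk2, GPLATS-pT-PKNG probe for Plk3. Buffer was 10 mM Tris-Cl pH 8.0, 1 mM EDTA, 50 mM NaCl, 0.01% NP-40, with test peptide over a concentration range. Polarization read 30 min after mixing. Three independent experiments.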

[2] = target: Serine/threonine-protein kinase PLK3 (Homo sapiens) (UniProt Q9H4B4); experiment: Binding affinity to PlK3-PBD (unknown origin) using 5-carboxyfluorescein-Ahx-GPLATS-pT-PKNG as substrate measured after 30 min by fluorescence polarization assay; method in brief: as §1
[3] = Drug uptake in Wistar rat administered iv measured after 5 to 30 mins by PET imaging analysis; assay type: ADME, organism-based; settings: in vivo, time 5-30 min

Sequence of Serine/threonine-protein kinase PLK2 (Homo sapiens) (Q9NYY3 whole entry, looked up): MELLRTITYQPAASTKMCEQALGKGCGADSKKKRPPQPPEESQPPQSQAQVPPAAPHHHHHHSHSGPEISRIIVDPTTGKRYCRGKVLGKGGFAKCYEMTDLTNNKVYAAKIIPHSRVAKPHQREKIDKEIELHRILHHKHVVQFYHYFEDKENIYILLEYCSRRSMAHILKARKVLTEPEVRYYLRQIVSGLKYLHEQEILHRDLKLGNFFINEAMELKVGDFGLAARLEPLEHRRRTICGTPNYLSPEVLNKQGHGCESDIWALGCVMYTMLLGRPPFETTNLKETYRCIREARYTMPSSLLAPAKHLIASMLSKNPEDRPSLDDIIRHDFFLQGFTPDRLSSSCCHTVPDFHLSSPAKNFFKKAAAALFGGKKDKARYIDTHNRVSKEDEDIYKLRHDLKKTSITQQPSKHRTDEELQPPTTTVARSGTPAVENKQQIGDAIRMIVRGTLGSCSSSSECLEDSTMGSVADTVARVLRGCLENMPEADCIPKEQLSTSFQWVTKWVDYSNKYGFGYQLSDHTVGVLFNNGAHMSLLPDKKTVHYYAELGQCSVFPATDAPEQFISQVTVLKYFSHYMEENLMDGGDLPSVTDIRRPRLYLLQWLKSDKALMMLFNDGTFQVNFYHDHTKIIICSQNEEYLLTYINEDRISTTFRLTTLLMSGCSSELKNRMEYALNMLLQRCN
Sequence of Serine/threonine-protein kinase PLK3 (Homo sapiens) (Q9H4B4 whole entry, looked up): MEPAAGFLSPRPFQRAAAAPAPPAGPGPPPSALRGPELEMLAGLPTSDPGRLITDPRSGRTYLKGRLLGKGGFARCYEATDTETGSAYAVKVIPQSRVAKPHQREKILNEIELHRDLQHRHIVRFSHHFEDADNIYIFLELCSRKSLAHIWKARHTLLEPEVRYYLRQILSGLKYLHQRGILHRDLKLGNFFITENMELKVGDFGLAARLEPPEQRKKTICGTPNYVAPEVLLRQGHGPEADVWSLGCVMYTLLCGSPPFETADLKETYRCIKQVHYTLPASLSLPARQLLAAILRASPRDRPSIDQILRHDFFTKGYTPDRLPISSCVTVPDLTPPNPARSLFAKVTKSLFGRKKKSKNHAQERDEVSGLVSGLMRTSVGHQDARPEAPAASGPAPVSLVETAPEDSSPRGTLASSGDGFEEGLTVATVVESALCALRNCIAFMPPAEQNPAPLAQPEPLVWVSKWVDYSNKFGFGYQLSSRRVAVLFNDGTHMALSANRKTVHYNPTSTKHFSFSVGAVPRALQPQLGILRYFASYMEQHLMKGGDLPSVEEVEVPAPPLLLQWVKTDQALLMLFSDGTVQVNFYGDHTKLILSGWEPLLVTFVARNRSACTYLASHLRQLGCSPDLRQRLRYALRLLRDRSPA

| Compound | Activity (HeLa) | Activity [1] | Activity [2] | Drug uptake [3] |
| --- | --- | --- | --- | --- |
| COC(=O)[C@H](CC(C)C)NC(=O)[C@@H]1CC[C@H]2OCCNC(=O)CC[C@H](NC(=O)c3cc(OCC(C)C)cc(OCC(C)C)c3)C(=O)N[C@@H](CO)C(=O)N[C@@H]([C@@H](C)OP(=O)(O)O)C(=O)N21 | Active | inactive | inactive | – |
| COC(=O)[C@H](CC(C)C)NC(=O)[C@@H]1CCCN1C(=O)[C@@H](NC(=O)[C@H](CO)NC(=O)[C@H](CCC(N)=O)NC(=O)[C@H](CCSC)NC(=O)[C@@H]1CCCN1)[C@@H](C)OP(=O)(O)O (H-PMQS[pT]PL-OMe) | – | – | – | Not Active |
